According to article PMC10100219 (Chemistry (Weinheim an Der Bergstrasse, Germany), 2022):
Substitutions are numbered along the chain they refer to.

Tests used:
Assay in all cases: UV-Vis titration, Soret spin-state shift
Type in all cases: binding
[1] = biological target: T1, CYP199A4 (Rhodopseudomonas palustris, UniProt Q2IU02, T253A)
T1 sequence (Q2IU02 1-410 T253A): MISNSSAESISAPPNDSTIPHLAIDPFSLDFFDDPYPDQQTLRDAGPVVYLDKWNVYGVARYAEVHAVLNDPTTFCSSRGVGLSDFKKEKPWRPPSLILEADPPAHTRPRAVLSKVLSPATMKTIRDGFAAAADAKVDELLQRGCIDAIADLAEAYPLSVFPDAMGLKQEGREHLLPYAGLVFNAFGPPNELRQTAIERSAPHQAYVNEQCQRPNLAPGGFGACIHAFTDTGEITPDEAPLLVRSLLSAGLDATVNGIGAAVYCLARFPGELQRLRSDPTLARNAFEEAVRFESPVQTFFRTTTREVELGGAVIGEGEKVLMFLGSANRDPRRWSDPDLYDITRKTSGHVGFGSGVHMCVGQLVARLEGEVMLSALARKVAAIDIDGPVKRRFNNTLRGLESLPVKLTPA
How it was run: (§1)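 CYP199A4 mutants (D251N, T252A) from Rhodopseudomonas palustris HaA2 were titrated with para-substituted benzoic acid test compounds, with UV-Vis monitoring to obtain Kd. Spectra were recorded from 700 to 250 nm at 600 nm min⁻¹, and repeated at 60 nm min⁻¹ to verify small Soret shifts. P450 concentration came from pyridine hemochromogen extinction coefficients: D251N 123±1, T252A 120±4 mM⁻¹ cm⁻¹.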

[2] = biological target: T2, CYP199A4 (Rhodopseudomonas palustris, UniProt Q2IU02)
T2 sequence (Q2IU02 1-410): T1 sequence (Q2IU02 1-410 T253A) with A253T

[3] = biological target: T3, CYP199A4 (Rhodopseudomonas palustris, UniProt Q2IU02, D252N)
T3 sequence (Q2IU02 1-410 D252N): T1 sequence (Q2IU02 1-410 T253A) with D252N, A253T
How it was run: as §1

| Structure (SMILES) | Kd [1] | Kd [2] | Kd [3] |
| --- | --- | --- | --- |
| CCSc1ccc(C(=O)O)cc1 [4‐ethylthiobenzoic acid] | 250 ± 50 nM | 990 ± 50 nM | – |
| CSc1ccc(C(=O)O)cc1 [4‐methylthiobenzoic acid] | 1400 ± 100 nM | 2300 ± 300 nM | 830 ± 80 nM |
